Screening results from PubChem.
Most compounds without a hit are left out; they make up all but 2.2% or so of the library.
MT stabilizer – microtubule stabilizers in HeLa cells, primary screen, imaging, high-content imaging. HeLa tubulin immunostaining HCS, 24 h; share of cells brighter than vehicle mean+2SD. % tubulin-high responders, % at 10 µM. hit rate 0.83% among 200,000. AID 2205, 2009;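 active = plate Z-score above 3 for both tubulin-high and condensed-nucleus cell shares, with cell loss under 80%, at 10 µM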;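 also: anti alpha tubulin signal scored within the nucleus-defined area of each cell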
IEC-6 cytotox – cytotoxicity in IEC-6 intestinal epithelial cells, primary screen, cytotoxicity control for KLF5 inhibitor project, cell-based, luminescence. IEC-6 cytotoxicity, luminescence viability. inhibition, % at 5 µM. hit rate 0.78% among 290,000. AID 1825, 2009;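 also: 0% = plate median of test compound wells and 100% = cytotoxic reference compound wells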
Ba/F3 V617F tox – reduced viability of JAK2V617F-dependent Ba/F3 cells, primary screen, JAK2V617F inhibitor project, cell-based, Ba/F3 EpoR-JAK2V617F, luminescence | hit rate 1.1% among 220,000 | inhibition, % at 5.6 µM | ATP luminescence;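 active = inhibition above the campaign mean plus 3 SD over all tested compounds, cut at about 24% in these data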;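 also: cytokine-independent growth of Ba/F3 cells driven by EpoR plus mutant JAK2; 0% = DMSO-treated cells and 100% = JAK inhibitor I control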
bCat nuc transl – modulators of beta-catenin nuclear translocation, primary screen, imaging, HeLa cells, immunofluorescence, high-content; nuclear translocation activity, % at 5 µM; hit rate 0.3% among 190,000; AID 1665, 2009;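 active = nuclear translocation activity above 50% at 5 µM, with a well cell count of 50 or more; inconclusive = wells under 50 cells across six images, flagged as toxic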;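 also: per-cell ratio of nuclear to cytoplasmic median beta-catenin stain intensity; plate controls were DMSO negative control for no effect and GSK-3 inhibitor IX positive control for full effect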
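assay system = human HeLa cells, endogenous beta-catenin | times = compound treatment 24 h, 37°C, 5% CO2 | detection = Anti-beta-catenin immunofluorescence on PFA-fixed, Triton-permeabilized cells, DAPI nuclei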
APP 5UTR inh – inhibitors of APP translation via 5'UTR reporter, primary screen, APP 5'UTR luciferase, SH-SY5Y cells. hit rate 0.82% among 190,000. SH-SY5Y APP 5'UTR-luciferase reporter, luminescence. inhibition, % at 2 µM. AID 1285, 2008;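 active = inhibition above a set limit, derived from the sample mean plus 3 SD, cut at about 45% in these data; inconclusive = one replicate passes the limit while the other fails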
BaF3 parental – parental Ba/F3 cell viability inhibition, counter-screen for JAK2V617F inhibitor project, murine pro-B, CellTiter-Glo luminescence | inhibition, % at 5.6 µM | CellTiter-Glo ATP luminescence | hit rate 1.1% among 220,000 | AID 1486, 2009;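 active = inhibition above a per-campaign cutoff, the mean inhibition of all tested compounds plus 3 SD, cut at about 27% in these data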;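 also: 0% = DMSO wells and 100% = JAK Inhibitor I control wells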
IEC-6 tox confirm – cytotoxic compounds in IEC-6 epithelial cells, confirmation, cytotoxicity control, cell-based, luminescence; hit rate 63% among 1,900; shares compounds with IEC-6 cytotox; IEC-6 rat intestinal epithelial viability; inhibition, % at 5 µM;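 also: 0% = vehicle and 100% = reference cytotoxic drug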
An asterisk follows results filed as active; ? = inconclusive; · = no result shown; ! = not confirmed by another sample. Rule as the data show it, unless noted: active = inhibition above about 22%; inactive = the rest.

SMILES | MT stabilizer | IEC-6 cytotox | Ba/F3 V617F tox | bCat nuc transl | APP 5UTR inh | BaF3 parental | IEC-6 tox confirm
CN1CCN(c2ccc([N+](=O)[O-])c3no[n+]([O-])c23)CC1 | · | 90* | 99* | 10 | · | 107* | ·
C=C1[C@@H](C)[C@H]2[C@H](Cc3ccccc3)NC(=O)[C@]23OC(=O)/C=C/[C@H](O)CCC[C@@H](C)C/C=C/[C@H]3[C@@H]1O | · | 87* | 44* | 13 | 54* | 48* | 85*
CC(=O)O[C@H]1C(=O)[C@@]2(C)C([C@H](OC(=O)c3ccccc3)[C@]3(O)C[C@H](OC(=O)[C@H](O)[C@@H](NC(=O)Cc4ccccc4)c4ccccc4)C(C)=C1C3(C)C)[C@]1(OC(C)=O)CO[C@@H]1C[C@@H]2O (stereo partly drawn) | · | 91* | · | · | · | · | 86*
CCn1c(O)c(C=NCc2cccs2)c(=O)[nH]c1=O | 9 | 2 | -4 | -1 | -14 | 0 | ·
CCOC(=O)c1c(C=O)c2ccccc2n1Cc1ccccc1 | · | -1 | · | · | · | · | ·
CCCC[N+]12CCC(CC1)C(Cc1ccccc1)C2 (stereo not drawn) | · | 0 | 20 | 1 | · | 31* | ·
COc1ccc2c(c1OC)CN1CCc3cc4c(cc3C1C2)OCO4 (stereo not drawn) | · | -6 | · | · | · | · | ·
CN(C)c1ccc(C(=O)c2ccc(N(C)C)cc2)cc1 | 46* | 33* | 21 | · | · | 19 | 50*
C#CCOc1cc(C2C3=C(COC3=O)Nc3cc4c(cc32)OCO4)ccc1OC (stereo not drawn) | 13* | 78* | 5 | 80* | 92* | 25 | 57*
O=C1NC(=O)C(=Cc2ccc(-c3ccc(F)cc3O)o2)C(=O)N1 | · | 1 | · | · | · | · | ·
Cc1[nH]c2c(C(F)(F)F)cccc2c1CCN | 2 | 6 | 4 | · | 48* | 11 | ·
CCC(C)NC(=O)CN1C(=O)CN=C(c2ccccc2)c2ccccc21 (stereo not drawn) | 1 | -2 | -2 | 2 | 6 | 7 | ·
O=C1NC(=O)C(CCc2ccncc2)(Cc2ccc(OCc3ccccc3)cc2)C(=O)N1 | · | -6 | -2 | 1 | · | 1 | ·
CN1/C(=C\C=C\C2=[N+](C)c3ccc4ccccc4c3C2(C)C)C(C)(C)c2ccccc21 | 5 | 74* | 99* | -17 | 95* | 95* | 80*
Cc1c(Cl)cccc1N1C(=O)NC(=O)/C(=C\c2cc(C)n(-c3cccc(C(=O)O)c3C)c2C)C1=O | · | -11 | · | · | · | · | ·
NC(=O)c1cn(C2OC(CO)C(O)C2O)c2ncnc(N)c12 (stereo not drawn) | 20* | 100* | 102* | ? | 95* | 102* | 100*
Cc1ccc(C2=NC(C)(C)N3C2C3c2ccc([N+](=O)[O-])cc2)cc1 (stereo not drawn) | 2 | -2 | -1 | -3 | -3 | 0 | ·
CN1CCN(c2ccc(S(C)(=O)=O)cc2[N+](=O)[O-])CC1 | 1 | 2 | -1 | 0 | -15 | 3 | ·
CC(C)(C)c1ccc(CSc2cnn(C(C)(C)C)c(=O)c2Cl)cc1 | · | 30* | · | · | · | · | 17
C[N+]12CCC(CC1)C(=C(c1ccccc1)c1ccccc1)C2 | 2 | -5 | 5 | · | 1 | 24 | ·
C=C1C(=O)O[C@@H]2C[C@@H](C)[C@@H]3C=CC(=O)[C@@]3(C)[C@@H](OC(=O)CC(=O)O[C@H]3[C@@H]4C(=C)C(=O)O[C@@H]4C[C@@H](C)[C@@H]4C=CC(=O)[C@]43C)[C@H]12 | · | · | · | 72* | · | · | ·
CCCC[N+]12CCC(CC1)C(C(O)(c1ccccc1)c1ccccc1)C2 (stereo not drawn) | · | -5 | 0 | 0 | · | 3 | ·
